{"data": "Experimental data collected from several papers", "read-out": "metabolic stability", "host": "human", "medium": "liver microsomes", "note": "Each line is one published result; the experiments were not run side by side."}
{"Compound": "O=S(=O)(c1ccc(-c2ccc3nccc(Nc4cnccn4)c3c2)cc1)N1CCOCC1", "microsomal CLint": "115 µL/min/mg"}
{"Compound": "Cc1cc(Nc2ccc(C(F)(F)F)cc2)n2nc(C(C)(F)F)nc2n1", "setting": "1 µM, pH 7.4", "microsomal CLint": "< 6 µL/min/mg"}
{"Compound": "COc1cc2[nH]c(C)c(-c3ccc(O)cc3)c(=O)c2cc1Cl", "setting": "1 µM", "microsomal CLint": "< 7 µL/min/mg"}
{"Compound": "Cc1cc(Nc2ccc(S(F)(F)(F)(F)F)cc2)n2ccnc2n1", "microsomal CLint": "7.1 µL/min/mg"}
{"Compound": "COc1cc2[nH]c(C)c(-c3ccc(C(F)(F)F)cc3)c(=O)c2cc1Cl", "setting": "1 µM", "microsomal CLint": "< 7 µL/min/mg"}
{"Compound": "COc1cc(OC)cc(-c2c(-c3ccccn3)nc3n2CCC3)c1", "setting": "3 µM, pH 7.4", "microsomal CLint": "53 µL/min/mg"}
{"Compound": "COc1cc2[nH]c(C)c(-c3ccc(C(C)C)cc3)c(=O)c2cc1Cl", "setting": "1 µM", "microsomal CLint": "34 µL/min/mg"}
{"Compound": "FC(F)(F)c1cccc(Nc2c(-c3ccccn3)nc3ccccn23)c1", "setting": "3 µM, pH 7.4", "microsomal CLint": "59 µL/min/mg"}
{"Compound": "N#Cc1cccc(-c2nc(N3CCC(c4ccccn4)C3)c3ccccc3n2)c1 (stereo not shown)", "microsomal CLint": "261 µL/min/mg"}
{"Compound": "COc1cc2[nH]c(C)c(-c3ccc(N(C)C)cc3)c(=O)c2cc1Cl", "setting": "1 µM", "microsomal CLint": "15 µL/min/mg"}
{"Compound": "CCC(F)(F)c1nc2nc(C)cc(Nc3ccc(S(F)(F)(F)(F)F)cc3)n2n1", "setting": "1 µM, pH 7.4", "microsomal CLint": "< 6 µL/min/mg"}
{"Compound": "CCOC(=O)c1c(-c2cccc(Br)c2)[nH]c2cc(OC)c(F)cc2c1=O", "setting": "19.8 µM, pH 7.4", "microsomal CLint": "< 4 µL/min/mg"}
{"Compound": "c1ccc(-c2nc3n(c2-c2ccncc2)CCC3)nc1", "setting": "3 µM, pH 7.4", "microsomal CLint": "26 µL/min/mg"}
{"Compound": "O=C(O)C1CCN(c2nc(-c3ccccn3)nc3ccccc23)C1 (stereo not shown)", "microsomal CLint": "9 µL/min/mg"}
{"Compound": "CCn1nccc1Nc1ccnc2ccc(-c3ccc(S(=O)(=O)N4CCOCC4)cc3)cc12", "microsomal CLint": "134 µL/min/mg"}
{"Compound": "C=CCn1c(=O)c2cnc(Nc3ccc(N4CCN(C)CC4)cc3)nc2n1-c1cccc(C(C)(C)O)n1", "microsomal CLint": "17 µL/min/mg"}
{"Compound": "c1ccc(-c2nc(N3CCCC3)c3ccccc3n2)nc1", "microsomal CLint": "62 µL/min/mg"}
{"Compound": "O=S(=O)(c1ccc(-c2ccc3nccc(Nc4ncc(Cl)cn4)c3c2)cc1)N1CCOCC1", "microsomal CLint": "113 µL/min/mg"}
{"Compound": "CCn1cnc2c(N3CCC(c4ccccn4)C3)nc(-c3ccccn3)nc21 (stereo not shown)", "microsomal CLint": "42 µL/min/mg"}
{"Compound": "Fc1ccc(N(CC2CC2)c2c(-c3ccccn3)nc3ccccn23)cc1", "setting": "3 µM, pH 7.4", "microsomal CLint": "110 µL/min/mg"}
{"Compound": "NC(=O)c1cccc(-c2nc(N3CCC(c4ccccn4)C3)c3ccccc3n2)c1 (stereo not shown)", "microsomal CLint": "111 µL/min/mg"}
{"Compound": "Cc1cc(NC(=O)Nc2ccc3c(c2)OC(F)(F)O3)cc(C(F)(F)F)n1", "microsomal CLint": "< 7 µL/min/mg"}
{"Compound": "c1ccc(C2CCN(c3nc(-c4ccco4)nc4ccccc34)C2)nc1 (stereo not shown)", "microsomal CLint": "149 µL/min/mg"}
{"Compound": "Clc1cccc(-c2c(-c3ccccn3)nc3n2CCC3)c1", "setting": "3 µM, pH 7.4", "microsomal CLint": "140 µL/min/mg"}
{"Compound": "c1ccc(CN2CCN(c3nc(-c4ccccn4)nc4ccccc34)CC2)cc1", "microsomal CLint": "136 µL/min/mg"}
{"Compound": "O=C(N[C@H](Cc1ccccc1)C(=O)Nc1ccccc1N1CCS(=O)(=O)CC1)c1ccccc1F", "setting": "2 µM, 40 min, pH 7.4", "microsomal CLint": "1110 µL/min/mg"}
{"Compound": "C[C@@H](C(=O)NC1Cc2ccccc2C1)c1ccccc1", "setting": "1 µM, 1 h", "microsomal CLint": "105 µL/min/mg"}
{"Compound": "O=C(C1CCSCC1)N1CC(=O)N2CCc3ccccc3[C@@H]2C1", "setting": "0.1 µM, pH 7.4", "microsomal CLint": "28 µL/min/mg"}
{"Compound": "COc1cc2[nH]c(C)c(-c3ccc(CO)cc3)c(=O)c2cc1Cl", "setting": "1 µM", "microsomal CLint": "< 7 µL/min/mg"}
{"Compound": "O=S(=O)(c1ccc(-c2ccc3nccc(Nc4cccnc4)c3c2)cc1)N1CCOCC1", "microsomal CLint": "86.3 µL/min/mg"}
{"Compound": "COc1cccnc1-c1nc2ccccn2c1Nc1ccc(F)cc1", "setting": "3 µM, pH 7.4", "microsomal CLint": "19 µL/min/mg"}
{"Compound": "COc1ccc(Nc2ccnc3ccc(-c4ccc(S(=O)(=O)N5CCOCC5)cc4)cc23)cc1Cl", "microsomal CLint": "102 µL/min/mg"}
{"Compound": "Fc1ccc(Nc2c(-c3cc(Cl)ccn3)nc3ccccn23)cc1", "setting": "3 µM, pH 7.4", "microsomal CLint": "160 µL/min/mg"}
{"Compound": "Fc1cccc(F)c1-c1nc(N2CCC(c3ccccn3)C2)c2ccccc2n1 (stereo not shown)", "microsomal CLint": "114 µL/min/mg"}
{"Compound": "CC(C)(C)[Si](C)(C)OCCCN(c1ccc(F)cc1)c1c(-c2ccccn2)nc2ccccn12", "setting": "3 µM, pH 7.4", "microsomal CLint": "> 300 µL/min/mg"}
{"Compound": "C[C@H](N)c1cc(Cl)ccc1Cn1c(=S)[nH]c(=O)c2[nH]ccc21", "microsomal CLint": "< 3 µL/min/mg"}
{"Compound": "COc1cc2[nH]c(C)c(-c3ccc(C(C)=O)cc3)c(=O)c2cc1Cl", "setting": "1 µM", "microsomal CLint": "11 µL/min/mg"}
{"Compound": "O=S(=O)(c1ccc(-c2ccc3nccc(Nc4ccccc4)c3c2)cc1)N1CCOCC1", "microsomal CLint": "71.3 µL/min/mg"}
{"Compound": "COc1cc2[nH]c(C)c(-c3ccc(COc4ccccc4)cc3)c(=O)c2cc1Cl", "setting": "1 µM", "microsomal CLint": "22 µL/min/mg"}
{"Compound": "CCc1nnc(Nc2ccnc3ccc(-c4ccc(S(=O)(=O)N5CCOCC5)cc4)cc23)s1", "microsomal CLint": "59.3 µL/min/mg"}
